Tests used:
Assay type in all cases: functional
Plasmodium berghei [1] = assay: Antimalarial activity in Plasmodium berghei infected mice (Mus musculus) after 320 mg/kg subcutaneous dose
Summary of the method: (§1)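 […] in mice infected with a normal drug-sensitive P. berghei strain. Compound dissolved or suspended in sesame or peanut oil, given as a single subcutaneous dose 72 h postinfection.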

Plasmodium berghei [2] = assay: (§2) Antimalarial activity in Plasmodium berghei infected mice (Mus musculus) after 80 mg/kg subcutaneous dose; summary of the method: as §1
Plasmodium berghei [3] = assay: Antimalarial activity in Plasmodium berghei infected mice (Mus musculus) after 160 mg/kg subcutaneous dose; summary of the method: as §1
Plasmodium berghei [4] = assay: Antimalarial activity in Plasmodium berghei infected mice (Mus musculus) after subcutaneous 640 mg/kg dose
Summary of the method: (§3)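 Normal drug-sensitive P. berghei strain in mice. Compound dissolved or suspended in sesame or peanut oil, given parenterally as a single subcutaneous dose 72 h postinfection.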

Plasmodium berghei [5] = assay: (§4) Antimalarial activity in Plasmodium berghei infected mice (Mus musculus) after 40 mg/kg subcutaneous dose; summary of the method: as §1
Plasmodium berghei [6] = assay: as §4; summary of the method: as §3; remark: listed apart in the source
Plasmodium berghei [7] = assay: Antimalarial activity Plasmodium berghei infected mice (Mus musculus) after 640 mg/kg subcutaneous dose; summary of the method: as §1
Plasmodium berghei [8] = assay: Antimalarial activity in Plasmodium berghei infected mice (Mus musculus) after subcutaneous 160 mg/kg dose; summary of the method: as §3
Plasmodium berghei [9] = assay: Antimalarial activity in Plasmodium berghei infected mice (Mus musculus) after 20 mg/kg subcutaneous dose; summary of the method: as §1
Plasmodium berghei [10] = assay: as §2; summary of the method: as §3; remark: listed apart in the source
Plasmodium berghei [11] = assay: Antimalarial activity in Plasmodium berghei infected mice (Mus musculus) after subcutaneous 320 mg/kg dose; summary of the method: as §3

Structure (SMILES) | Delta mean survival time (Plasmodium berghei [1]) | Delta mean survival time (Plasmodium berghei [2]) | Delta mean survival time (Plasmodium berghei [3]) | No. of cured mice (Plasmodium berghei [4]) | Delta mean survival time (Plasmodium berghei [5]) | No. of cured mice (Plasmodium berghei [6]) | Delta mean survival time (Plasmodium berghei [7]) | No. of cured mice (Plasmodium berghei [8]) | Delta mean survival time (Plasmodium berghei [9]) | No. of cured mice (Plasmodium berghei [10]) | No. of cured mice (Plasmodium berghei [11]) | Delta mean survival time (Plasmodium berghei [2]; 80 mg/kg) | No. of cured mice (Plasmodium berghei [6]; 40 mg/kg) | Delta mean survival time (Plasmodium berghei [9]; 20 mg/kg) | Delta mean survival time (Plasmodium berghei [5]; 40 mg/kg)
CN(C)CCC/N=C1\CC(c2ccccc2)Cc2c1c(=O)c1cc(Cl)ccc1n2O (stereo not given) | 8.8 | 1.2 | 4.2 | 5 | 0.6 |  |  |  |  |  |  |  |  |  | 
CCN(CC)CCCCCCC/N=C1\CC(c2ccc(C(F)(F)F)cc2)Cc2nc3ccc(Cl)cc3c(O)c21 (stereo not given) |  |  | 23.1 | 3 | 9.6 | 4 | 0.1 | 3 |  |  |  |  |  |  | 
CC1C(=O)c2c(nc3ccc(Cl)cc3c2O)CC1c1ccc(Cl)c(Cl)c1 (stereo not given) |  |  |  | 5 | 10.8 | 3 |  | 5 | 8.2 | 5 | 5 |  |  |  | 
CN(C)CCC/N=C1\CC(c2cccc(Br)c2)Cc2c1c(=O)c1cc(Cl)ccc1n2O (stereo not given) | 10.2 | 5.3 | 9.4 | 5 | 1.6 |  |  |  |  |  | 2 |  |  |  | 
CCN(CC)CC/N=C1\CC(c2ccc(C(F)(F)F)cc2)Cc2nc3ccc(Cl)cc3c(O)c21 (stereo not given) |  |  |  | 5 | 17.6 | 3 |  | 5 |  |  |  |  |  |  | 
CCN1CCCC(/N=C2\CC(c3ccc(Cl)c(Cl)c3)Cc3c2c(=O)c2cc(Cl)ccc2n3O)C1 (stereo not given) | 8.8 | 7.2 | 8.3 | 5 |  |  |  | 2 |  |  | 4 |  |  |  | 
CN(C)CCC/N=C1\CC(c2ccc(C(F)(F)F)cc2)Cc2nc3ccc(Br)cc3c(O)c21 (stereo not given) |  |  |  | 2 | 9.3 | 1 | 25.7 | 5 | 6 | 5 | 5 |  |  |  | 
C=CCn1c2c(c(=O)c3cc(Cl)ccc31)C(=O)CC(c1ccc(C(F)(F)F)cc1)C2 (stereo not given) |  |  | 12.6 | 4 | 8.5 | 1 | 15 |  |  |  |  |  |  |  | 
O=c1c2c(n(O)c3ccc(Cl)cc13)CC(c1cccc(C(F)(F)F)c1)C/C2=N\Cc1ccc(Cl)c(Cl)c1 (stereo not given) | 11.5 | 4.4 | 8.4 | 5 |  |  |  |  |  |  | 2 |  |  |  | 
CCCC/N=C1\CC(c2ccc(C(F)(F)F)cc2)Cc2c1c(=O)c1cc(Cl)ccc1n2O (stereo not given) |  | 10.2 |  | 5 | 8.5 | 1 |  | 5 | 5.3 | 3 | 5 |  |  |  | 
C=CCNCC/N=C1\CC(c2cccc(C(F)(F)F)c2)Cc2c1c(=O)c1cc(Cl)ccc1n2O (stereo not given) |  | 9.4 |  | 5 | 5.9 | 2 |  | 5 | 3 | 1 | 5 |  |  |  | 
CN(C)c1ccc(C2CC(=O)c3c(n(O)c4ccc(Cl)cc4c3=O)C2)cc1 (stereo not given) | 6.8 | 5.8 | 6.6 | 5 | 1.6 |  |  | 1 |  |  | 3 |  |  |  | 
CN(C)CCC/N=C1\CC(c2c(Cl)cccc2Cl)Cc2c1c(=O)c1cc(Cl)ccc1n2O (stereo not given) | 7.2 | 4.1 | 9.4 | 5 | 1.2 |  |  | 1 |  |  | 1 |  |  |  | 
O=C1CC(c2ccc(F)cc2)Cc2c1c(=O)c1cc(Cl)ccc1n2O (stereo not given) |  | 9.8 | 8.8 | 5 | 19.4 | 2 |  | 4 | 5 | 4 | 5 |  |  |  | 
CC(C/N=C1\CC(c2cccc(C(F)(F)F)c2)Cc2c1c(=O)c1cc(Cl)ccc1n2O)N(C)C (stereo not given) |  | 9.2 | 8.6 | 5 | 11.9 | 1 |  | 2 | 4 |  | 5 |  |  |  | 
CN(C)CCC/N=C1\CC(c2ccc(N(C)C)cc2)Cc2c1c(=O)c1cc(Cl)ccc1n2O (stereo not given) | 7.4 | 0.9 | 6.8 | 5 |  |  |  |  |  |  | 3 |  |  |  | 
CN(C)CCC/N=C1\CC(c2ccc(Cl)c(Cl)c2)Cc2nc3ccc(Cl)cc3c(O)c21 (stereo not given) |  | 11.8 |  | 5 | 9.8 | 3 |  | 5 | 9.2 | 4 | 5 |  |  |  | 
CCN(CC)CCCC(C)/N=C1\CC(c2ccc(Cl)c(Cl)c2)Cc2c1c(=O)c1cc(Cl)ccc1n2O (stereo not given) |  | 9.6 |  | 5 | 6.1 | 1 |  | 5 |  | 1 | 5 |  |  |  | 
CCCCN(CCCC)CC/N=C1\CC(c2cccc(C(F)(F)F)c2)Cc2c1c(=O)c1cc(Cl)ccc1n2O (stereo not given) |  | 7 | 11.6 | 5 | 9.6 | 1 |  | 3 | 5.4 |  | 5 |  |  |  | 
CN(C)CCC/N=C1\CC(c2ccc(Cl)c(Cl)c2)Cc2c1c(=O)c1cc(Cl)ccc1n2O (stereo not given) |  | 17.2 |  | 5 | 12.7 | 3 |  | 5 | 7.1 | 3 | 5 |  |  |  | 
CN(C)CCC/N=C1\CC(c2ccc(Cl)c(C(F)(F)F)c2)Cc2nc3ccc(Cl)cc3c(O)c21 (stereo not given) |  |  |  | 5 | 8.7 | 4 |  | 5 | 7.5 | 5 | 5 |  |  |  | 
CCN(CC)C1CCC(/N=C2\CC(c3ccc(Cl)c(Cl)c3)Cc3c2c(=O)c2cc(Cl)ccc2n3O)CC1 (stereo not given) | 12.1 | 7.2 |  | 5 | 5.6 |  |  | 5 |  |  | 3 |  |  |  | 
CC1/C(=N\CCCN(C)C)c2c(nc3ccc(Cl)cc3c2O)CC1c1ccc(Cl)c(Cl)c1 (trans isomer) |  |  |  |  |  |  |  | 5 |  | 4 | 5 | 15 | 1 | 5.3 | 7.2
